Data from ChEMBL document CHEMBL1158964, “Isolation and cytotoxicity of two new flavonoids from Chrysosplenium grayanum and related flavonols” (1991).
Values after ≈ are worked out from the molar mass of the structure shown.

System: KB
Experiment: Cytotoxicity against human KB cells after 72 hrs
Format: functional
Details: read-out: ED50 (the source's name)
Procedure, shortened: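 KB cells kept in MEM with 5% fetal calf serum; assay run largely per NCI guidelines in 24-well plates in a CO₂ incubator. Cells assayed after 72 h by a literature procedure. ED₅₀ estimated from semi-log plots of sample concentration (μg/ml) against percent viable cells; three determinations.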

SMILES | EC50
COc1cc(O)c2c(=O)c(OC)c(-c3cc(O)c(OC)cc3OC)oc2c1 [CHRYSOSPLENOL G] | 8.61 µg/mL (≈ 23 µM)
COc1cc(-c2oc3cc(OC)c(O)c(O)c3c(=O)c2OC)ccc1O [CHRYSOSPLENOL C] | 11.2 µg/mL (≈ 31.1 µM)
COC(=O)c1cc(O)c(OC)c(O)c1 | 8.62 µg/mL (≈ 43.5 µM)
COc1cc(O)c2c(=O)c(OC)c(-c3cc(OC)c(OC)cc3O)oc2c1 [CHRYSOSPLENOL E] | > 25 µg/mL
COc1cc2oc(-c3ccc(O)c(O)c3)c(OC)c(=O)c2c(O)c1OC [CHRYSOSPLENOL D] | 13.9 µg/mL (≈ 38.7 µM)
COc1cc(O)c2c(=O)c(OC)c(-c3ccc(OC)c(OC)c3)oc2c1 [RETUSIN] | > 25 µg/mL
COc1cc(O)c2c(=O)c(OC)c(-c3cc(OC)c(O)cc3O)oc2c1 [CHRYSOSPLENOL F] | > 25 µg/mL
COc1cc(-c2oc3cc(OC)c(OC)c(O)c3c(=O)c2OC)ccc1O [CHRYSOSPLENOL B] | 7.42 µg/mL (≈ 19.8 µM)
COc1cc(O)c2c(=O)c(OC)c(-c3cc(O)c(OC)cc3O)oc2c1 [OXYAYANIN A] | 1.99 µg/mL (≈ 5.52 µM)
COc1cc(O)c(-c2oc3cc(OC)c(OC)c(O)c3c(=O)c2OC)cc1OC [BRICKELLIN] | > 25 µg/mL
